{"source": "ChEMBL document CHEMBL2157901", "about": "“Synthesis, biological evaluation and molecular modeling of dihydro-pyrazolyl-thiazolinone derivatives as potential COX-2 inhibitors” (Bioorg Med Chem, 2012)", "key": {"[1]": {"assay": "Cytotoxicity against LPS-activated mouse RAW264.7 cells after 24 hrs by MTT method", "format": "cell-based", "settings": "LPS-activated RAW264.7 cells", "in_short": "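MTT assay in RAW264.7 cells grown in DMEM with 5% FBS, penicillin and streptomycin at 37 °C under 5% CO₂. Cells were seeded at 5 × 10⁴ per well and exposed for 24 h to compounds diluted from DMSO stocks (0.1% DMSO final). MTT (4 mg/mL) was added 4 h before the end, then plates were centrifuged and supernatant removed. CC₅₀ is the concentration cutting viability to 50%; mean of three experiments in triplicate.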"}, "[2]": {"target": "Prostaglandin G/H synthase 1 (Homo sapiens, UniProt P23219)", "sequence (P23219 whole entry)": "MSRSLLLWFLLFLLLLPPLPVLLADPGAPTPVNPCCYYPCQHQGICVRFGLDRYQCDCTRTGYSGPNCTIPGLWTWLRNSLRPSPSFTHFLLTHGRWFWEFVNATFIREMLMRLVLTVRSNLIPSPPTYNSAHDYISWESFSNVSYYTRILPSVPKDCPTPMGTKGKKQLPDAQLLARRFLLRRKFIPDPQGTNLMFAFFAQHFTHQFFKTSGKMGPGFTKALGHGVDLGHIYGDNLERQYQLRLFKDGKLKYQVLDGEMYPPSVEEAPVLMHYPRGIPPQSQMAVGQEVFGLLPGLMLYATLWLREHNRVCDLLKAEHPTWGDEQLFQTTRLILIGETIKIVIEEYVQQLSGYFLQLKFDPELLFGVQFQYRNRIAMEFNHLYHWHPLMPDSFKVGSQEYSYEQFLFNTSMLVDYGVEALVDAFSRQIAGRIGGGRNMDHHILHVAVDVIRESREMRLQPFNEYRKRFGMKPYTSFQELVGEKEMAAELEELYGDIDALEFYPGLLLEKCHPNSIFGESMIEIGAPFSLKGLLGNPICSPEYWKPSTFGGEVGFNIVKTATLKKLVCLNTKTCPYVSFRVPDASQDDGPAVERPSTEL", "assay": "Inhibition of COX-1 by chemiluminescent assay"}, "[3]": {"assay": "Selectivity index, ratio of IC50 for COX-1 to IC50 for COX-2", "in_short": "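COX-1 and COX-2 inhibition measured with a chemiluminescent enzyme assay kit. Each IC₅₀ (50% enzyme inhibition) is the mean of two determinations. Selectivity index taken as COX-1 IC₅₀ divided by COX-2 IC₅₀.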"}, "[4]": {"target": "T1, Prostaglandin G/H synthase 2 (Homo sapiens, UniProt P35354)", "T1 sequence (P35354 whole entry)": "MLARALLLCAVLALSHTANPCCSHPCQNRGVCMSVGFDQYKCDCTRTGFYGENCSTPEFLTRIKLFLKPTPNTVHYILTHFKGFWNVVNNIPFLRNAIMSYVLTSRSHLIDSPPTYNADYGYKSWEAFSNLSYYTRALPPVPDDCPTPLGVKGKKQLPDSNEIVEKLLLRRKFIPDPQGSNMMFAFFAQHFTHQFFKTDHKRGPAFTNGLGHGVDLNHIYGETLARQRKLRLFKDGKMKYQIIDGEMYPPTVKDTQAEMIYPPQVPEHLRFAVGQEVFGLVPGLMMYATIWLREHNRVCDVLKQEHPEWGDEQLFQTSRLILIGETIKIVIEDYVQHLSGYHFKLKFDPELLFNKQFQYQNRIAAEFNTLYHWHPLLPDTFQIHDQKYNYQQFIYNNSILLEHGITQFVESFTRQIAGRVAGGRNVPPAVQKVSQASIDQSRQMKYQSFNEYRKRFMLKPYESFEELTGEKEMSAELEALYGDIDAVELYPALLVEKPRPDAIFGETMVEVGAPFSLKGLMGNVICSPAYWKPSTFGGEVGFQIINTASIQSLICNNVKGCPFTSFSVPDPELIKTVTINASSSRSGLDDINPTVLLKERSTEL", "assay": "Inhibition of COX-2 by chemiluminescent assay"}, "[5]": {"system": "RAW264.7", "assay": "Inhibition of LPS-induced COX-2 expression in mouse RAW264.7 cells at >1.25 uM by Western blot analysis", "format": "functional, cell-based"}}, "note": "Active and inactive are the calls of the source. No cut-off for these calls is given here.", "data": [{"smiles": "Cc1ccc(C2CC(c3ccc(C)c(C)c3)=NN2C2=NC(=O)CS2)cc1", "note": "(stereo unspecified)", "values": [{"measurement": "CC50 at 24 h", "setting": "[1]", "result": 384, "unit": "µM"}, {"measurement": "IC50", "setting": "[2]", "result": 45.3, "unit": "µM"}, {"measurement": "Ratio IC50", "setting": "[3]", "result": 37.8}, {"measurement": "IC50", "setting": "[4]", "result": 1.2, "unit": "µM"}]}, {"smiles": "O=C1CSC(N2N=C(c3ccc(Cl)c(Cl)c3)CC2c2ccc(Cl)cc2)=N1", "note": "(stereo unspecified)", "values": [{"measurement": "CC50 at 24 h", "setting": "[1]", "result": 187, "unit": "µM"}, {"measurement": "IC50", "setting": "[2]", "result": 37.7, "unit": "µM"}, {"measurement": "Ratio IC50", "setting": "[3]", "result": 3.2}, {"measurement": "IC50", "setting": "[4]", "result": 11.7, "unit": "µM"}]}, {"smiles": "Cc1ccc(C2=NN(C3=NC(=O)CS3)C(c3ccc(Br)cc3)C2)cc1C", "note": "(stereo unspecified)", "values": [{"measurement": "CC50 at 24 h", "setting": "[1]", "result": 365, "unit": "µM"}, {"measurement": "IC50", "setting": "[2]", "result": "> 50", "unit": "µM"}, {"measurement": "Ratio IC50", "setting": "[3]", "result": "> 27.8"}, {"measurement": "IC50", "setting": "[4]", "result": 1.8, "unit": "µM"}]}, {"smiles": "Cc1ccccc1C1CC(c2ccc(Cl)c(Cl)c2)=NN1C1=NC(=O)CS1", "note": "(stereo unspecified)", "values": [{"measurement": "CC50 at 24 h", "setting": "[1]", "result": 179, "unit": "µM"}, {"measurement": "IC50", "setting": "[2]", "result": 45.6, "unit": "µM"}, {"measurement": "Ratio IC50", "setting": "[3]", "result": 2.8}, {"measurement": "IC50", "setting": "[4]", "result": 16.3, "unit": "µM"}]}, {"smiles": "O=C1CSC(N2N=C(c3ccc(Cl)c(Cl)c3)CC2c2ccc(Br)cc2)=N1", "note": "(stereo unspecified)", "values": [{"measurement": "CC50 at 24 h", "setting": "[1]", "result": 280, "unit": "µM"}, {"measurement": "IC50", "setting": "[2]", "result": 48.5, "unit": "µM"}, {"measurement": "Ratio IC50", "setting": "[3]", "result": 6.4}, {"measurement": "IC50", "setting": "[4]", "result": 7.6, "unit": "µM"}]}, {"smiles": "Cc1ccc(C2=NN(C3=NC(=O)CS3)C(c3ccccc3Cl)C2)cc1C", "note": "(stereo unspecified)", "values": [{"measurement": "CC50 at 24 h", "setting": "[1]", "result": 227, "unit": "µM"}, {"measurement": "IC50", "setting": "[2]", "result": 44.1, "unit": "µM"}, {"measurement": "Ratio IC50", "setting": "[3]", "result": 6.1}, {"measurement": "IC50", "setting": "[4]", "result": 7.2, "unit": "µM"}]}, {"smiles": "O=C1CSC(N2N=C(c3ccc(Cl)c(Cl)c3)CC2c2ccc(F)cc2)=N1", "note": "(stereo unspecified)", "values": [{"measurement": "CC50 at 24 h", "setting": "[1]", "result": 139, "unit": "µM"}, {"measurement": "IC50", "setting": "[2]", "result": 34.3, "unit": "µM"}, {"measurement": "Ratio IC50", "setting": "[3]", "result": 1.8}, {"measurement": "IC50", "setting": "[4]", "result": 19.4, "unit": "µM"}]}, {"smiles": "COc1ccc(C2CC(c3ccc(C)c(C)c3)=NN2C2=NC(=O)CS2)cc1", "note": "(stereo unspecified)", "values": [{"measurement": "CC50 at 24 h", "setting": "[1]", "result": 387, "unit": "µM"}, {"measurement": "IC50", "setting": "[2]", "result": "> 50", "unit": "µM"}, {"measurement": "Ratio IC50", "setting": "[3]", "result": "> 17.2"}, {"measurement": "IC50", "setting": "[4]", "result": 2.9, "unit": "µM"}]}, {"smiles": "O=C1CSC(N2N=C(c3ccc(Cl)c(Cl)c3)CC2c2ccccc2Cl)=N1", "note": "(stereo unspecified)", "values": [{"measurement": "CC50 at 24 h", "setting": "[1]", "result": 143, "unit": "µM"}, {"measurement": "IC50", "setting": "[2]", "result": 40.2, "unit": "µM"}, {"measurement": "Ratio IC50", "setting": "[3]", "result": 2.2}, {"measurement": "IC50", "setting": "[4]", "result": 18.4, "unit": "µM"}]}, {"smiles": "Cc1ccc(C2CC(c3ccc(Cl)c(Cl)c3)=NN2C2=NC(=O)CS2)cc1", "note": "(stereo unspecified)", "values": [{"measurement": "CC50 at 24 h", "setting": "[1]", "result": 279, "unit": "µM"}, {"measurement": "IC50", "setting": "[2]", "result": 44.3, "unit": "µM"}, {"measurement": "Ratio IC50", "setting": "[3]", "result": 9.4}, {"measurement": "IC50", "setting": "[4]", "result": 4.7, "unit": "µM"}]}, {"smiles": "Cc1cccc(C2CC(c3ccc(Cl)c(Cl)c3)=NN2C2=NC(=O)CS2)c1", "note": "(stereo unspecified)", "values": [{"measurement": "CC50 at 24 h", "setting": "[1]", "result": 204, "unit": "µM"}, {"measurement": "IC50", "setting": "[2]", "result": "> 50", "unit": "µM"}, {"measurement": "Ratio IC50", "setting": "[3]", "result": "> 6.9"}, {"measurement": "IC50", "setting": "[4]", "result": 7.2, "unit": "µM"}]}, {"smiles": "Cc1ccc(C2=NN(C3=NC(=O)CS3)C(c3ccc(Cl)cc3)C2)cc1C", "note": "(stereo unspecified)", "values": [{"measurement": "CC50 at 24 h", "setting": "[1]", "result": 226, "unit": "µM"}, {"measurement": "IC50", "setting": "[2]", "result": 48.6, "unit": "µM"}, {"measurement": "Ratio IC50", "setting": "[3]", "result": 10.8}, {"measurement": "IC50", "setting": "[4]", "result": 4.5, "unit": "µM"}]}, {"smiles": "Cc1ccc(C2=NN(C3=NC(=O)CS3)C(c3ccc(F)cc3)C2)cc1C", "note": "(stereo unspecified)", "values": [{"measurement": "CC50 at 24 h", "setting": "[1]", "result": 246, "unit": "µM"}, {"measurement": "IC50", "setting": "[2]", "result": 40.8, "unit": "µM"}, {"measurement": "Ratio IC50", "setting": "[3]", "result": 6.4}, {"measurement": "IC50", "setting": "[4]", "result": 6.4, "unit": "µM"}]}, {"smiles": "Cc1ccc(C2=NN(C3=NC(=O)CS3)C(c3ccccc3C)C2)cc1C", "note": "(stereo unspecified)", "values": [{"measurement": "CC50 at 24 h", "setting": "[1]", "result": 317, "unit": "µM"}, {"measurement": "IC50", "setting": "[2]", "result": 47.2, "unit": "µM"}, {"measurement": "Ratio IC50", "setting": "[3]", "result": 7.5}, {"measurement": "IC50", "setting": "[4]", "result": 6.3, "unit": "µM"}]}, {"smiles": "O=C1CSC(N2N=C(c3ccc(Cl)c(Cl)c3)CC2c2cccc(Cl)c2)=N1", "note": "(stereo unspecified)", "values": [{"measurement": "CC50 at 24 h", "setting": "[1]", "result": 165, "unit": "µM"}, {"measurement": "IC50", "setting": "[2]", "result": "> 50", "unit": "µM"}, {"measurement": "Ratio IC50", "setting": "[3]", "result": "> 3.1"}, {"measurement": "IC50", "setting": "[4]", "result": 16.1, "unit": "µM"}]}, {"smiles": "Cc1ccc(C2=NN(C3=NC(=O)CS3)C(c3ccccc3)C2)cc1C", "note": "(stereo unspecified)", "values": [{"measurement": "CC50 at 24 h", "setting": "[1]", "result": "> 450", "unit": "µM"}, {"measurement": "IC50", "setting": "[2]", "result": 42.4, "unit": "µM"}, {"measurement": "Ratio IC50", "setting": "[3]", "result": 84.8}, {"measurement": "IC50", "setting": "[4]", "result": 0.5, "unit": "µM"}, {"measurement": "inhibition", "setting": "[5]", "result": "Active"}]}, {"smiles": "Cc1cccc(C2CC(c3ccc(C)c(C)c3)=NN2C2=NC(=O)CS2)c1", "note": "(stereo unspecified)", "values": [{"measurement": "CC50 at 24 h", "setting": "[1]", "result": 237, "unit": "µM"}, {"measurement": "IC50", "setting": "[2]", "result": "> 50", "unit": "µM"}, {"measurement": "Ratio IC50", "setting": "[3]", "result": "> 18.5"}, {"measurement": "IC50", "setting": "[4]", "result": 2.7, "unit": "µM"}]}, {"smiles": "Cc1ccc(C2=NN(C3=NC(=O)CS3)C(c3cccc(Cl)c3)C2)cc1C", "note": "(stereo unspecified)", "values": [{"measurement": "CC50 at 24 h", "setting": "[1]", "result": 178, "unit": "µM"}, {"measurement": "IC50", "setting": "[2]", "result": "> 50", "unit": "µM"}, {"measurement": "Ratio IC50", "setting": "[3]", "result": "> 9.6"}, {"measurement": "IC50", "setting": "[4]", "result": 5.2, "unit": "µM"}]}, {"smiles": "O=C1CSC(N2N=C(c3ccc(Cl)c(Cl)c3)CC2c2ccccc2)=N1", "note": "(stereo unspecified)", "values": [{"measurement": "CC50 at 24 h", "setting": "[1]", "result": 295, "unit": "µM"}, {"measurement": "IC50", "setting": "[2]", "result": 33.2, "unit": "µM"}, {"measurement": "Ratio IC50", "setting": "[3]", "result": 12.3}, {"measurement": "IC50", "setting": "[4]", "result": 2.7, "unit": "µM"}]}, {"smiles": "COc1ccc(C2CC(c3ccc(Cl)c(Cl)c3)=NN2C2=NC(=O)CS2)cc1", "note": "(stereo unspecified)", "values": [{"measurement": "CC50 at 24 h", "setting": "[1]", "result": 264, "unit": "µM"}, {"measurement": "IC50", "setting": "[2]", "result": "> 50", "unit": "µM"}, {"measurement": "Ratio IC50", "setting": "[3]", "result": "> 7.4"}, {"measurement": "IC50", "setting": "[4]", "result": 6.8, "unit": "µM"}]}]}
